For 19 compounds, Activity and viability results are on record in ChEMBL document CHEMBL1828596, “Synthesis of methoxy- and bromo-substituted indirubins and their activities on apoptosis induction in human neuroblastoma cells” (Bioorg Med Chem Lett, 2011).

Data set [1] deals with HUVEC. Briefly: (§1) Cytotoxicity against human HUVEC cells assessed as cell viability up to 40 uM after 48 hrs by MTT assay. It counts as cell-based. The settings on record: huvec, 48 h. A digest of the protocol:
(§2)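 MTT viability assay in neuroblastoma lines (IMR-32, SK-N-SH, NB-39) and normal cells (NHDF, HUVEC). Cells were exposed to the indicated concentrations of compound or DMSO vehicle for 48 h. Survival is expressed relative to the vehicle control as mean ± SEM, n = 3.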
For orientation: Formazan colour is commonly taken as a measure of viable cells.

Data set [2] relates to SK-N-SH. Briefly: Cytotoxicity against human SK-N-SH cells assessed as cell viability up to 40 uM after 48 hrs by MTT assay. The format is functional, cell-based. The gist of the method:
as §2

For data set [3], the system named is IMR-32. Kind of data set: Cytotoxicity against human IMR32 cells assessed as cell viability up to 40 uM after 48 hrs by MTT assay. The format is functional, cell-based. The gist of the method:
as §2

Data set [4] relates to NHDF. Kind of data set: (§3) Cytotoxicity against human NHDF cells assessed as cell viability up to 40 uM after 48 hrs by MTT assay. It counts as cell-based. As to conditions: nhdf, 48 h. The gist of the method:
as §2

For data set [5], the system named is NB39. Briefly: Cytotoxicity against human NB39 cells assessed as cell viability up to 40 uM after 48 hrs by MTT assay. The format is functional, cell-based. A digest of the protocol:
as §2

The subject of data set [6] is NB39. Kind of data set: Cytotoxicity against human NB39 cells assessed as cell viability after 48 hrs by MTT assay. It counts as functional, cell-based. A digest of the protocol:
as §2

Data set [7] relates to SK-N-SH. Kind of data set: Cytotoxicity against human SK-N-SH cells assessed as cell viability after 48 hrs by MTT assay. It counts as functional, cell-based. A digest of the protocol:
as §2

Data set [8] deals with IMR-32. Kind of data set: Cytotoxicity against human IMR32 cells assessed as cell viability after 48 hrs by MTT assay. It counts as functional, cell-based. The gist of the method:
as §2

In data set [9] the test system is HUVEC. Briefly: Cytotoxicity against human HUVEC cells assessed as cell viability after 48 hrs by MTT assay. The format is cell-based. A digest of the protocol:
as §2

The subject of data set [10] is NHDF. Briefly: Cytotoxicity against human NHDF cells assessed as cell viability after 48 hrs by MTT assay. It counts as cell-based. A digest of the protocol:
as §2

Data set [11] has as its system IMR-32. Briefly: Induction of apoptosis human IMR32 cells assessed as increase in late apoptotic cells at 100 uM after 48 hrs using annexin V-propidium iodide staining by flow cytometry. The format is functional, cell-based. A digest of the protocol:
(§4)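 IMR-32 cells were treated with compound at 100 μM or DMSO vehicle for 48 h; untreated cells served as the normal group. Cells were double-stained with Annexin V-Alexa Fluor 488 and propidium iodide and analysed by flow cytometry. Early apoptosis was read as Annexin+/PI− and late apoptosis as Annexin+/PI+. Groups were compared with one-way ANOVA and Bonferroni post hoc test versus vehicle.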
Background: Flow cytometry measures light scatter and fluorescence of single cells or particles in a stream.

Data set [12] can be described thus: Cytotoxicity against human HUVEC cells assessed as cell survival at 100 uM. It counts as cell-based. The settings on record: read-out: Activity. A digest of the protocol:
as §2

A short description of data set [13]: Cytotoxicity against human NB39 cells assessed as cell survival at 100 uM. It counts as functional. As to conditions: read-out: Activity. A digest of the protocol: as §2
The subject of data set [14] is IMR-32. Briefly: Cytotoxicity against human IMR32 cells assessed as cell survival at 100 uM. As to conditions: read-out: Activity. It counts as functional. The gist of the method:
as §2

Data set [15] concerns IMR-32. Kind of data set: Induction of apoptosis in human IMR32 cells assessed as chromatin condensation at 1 x 10^-6 to 1 x 10^-4 M after 24 hrs using Hoechst 33342 staining by fluorescent microscopic analysis. The format is functional, cell-based. A digest of the protocol:
(§5)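 IMR-32 cells were exposed to compound (1 × 10⁻⁶–1 × 10⁻⁴ M) or cisplatin (1 × 10⁻⁴ M) for 24 h, then stained with Hoechst 33342. Phase-contrast and fluorescence microscopy were used to assess nuclear morphology (shrinkage, chromatin condensation, fragmented nuclei).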

Data set [16] relates to IMR-32. Briefly: Induction of apoptosis human IMR32 cells assessed as increase in early apoptotic cells at 100 uM after 48 hrs using annexin V-propidium iodide staining by flow cytometry. It counts as functional, cell-based. The gist of the method: as §4
Data set [17] in a line: Cytotoxicity against human NHDF cells assessed as cell survival at 100 uM. The format is cell-based. The settings on record: read-out: Activity. A digest of the protocol: as §2
In data set [18] the test system is IMR-32. Kind of data set: Induction of apoptosis in human IMR32 cells assessed as appearance of fragmented nuclei at 1 x 10^-6 to 1 x 10^-4 M after 24 hrs using Hoechst 33342 staining by fluorescent microscopic analysis. It counts as functional, cell-based. The gist of the method:
as §5

In data set [19] the test system is IMR-32. Briefly: Induction of apoptosis in human IMR32 cells assessed as cellular shrinkage at 1 x 10^-6 to 1 x 10^-4 M after 24 hrs using Hoechst 33342 staining by fluorescent microscopic analysis. The format is functional, cell-based. A digest of the protocol: as §5
Data set [20] relates to SK-N-SH. Kind of data set: Cytotoxicity against human SK-N-SH cells assessed as cell survival at 100 uM. The settings on record: read-out: Activity. The format is functional. The gist of the method: as §2
The nature of data set [21]: as §1. It counts as cell-based. As to conditions: HUVEC cells, read-out: Activity. A digest of the protocol:
as §2

Data set [22] in a line: as §3. The settings on record: NHDF cells, read-out: Activity. It counts as cell-based. The gist of the method:
as §2

Activity calls are given as the source filed them. No cut-off for these calls is given here.

As for `COc1ccc2c(c1)NC(=O)/C2=C1\Nc2ccccc2C1=O`, the Activity entry in the data set on HUVEC [1] and with NHDF [4] was “Non-toxic” throughout. The outcome with SK-N-SH [2], with IMR-32 [3] and with NB39 [5] was inactive.

Consider `O=C1C(c2c(O)[nH]c3cc(Br)ccc23)=Nc2ccccc21`, for which the result in the data set on NB39 [6], with SK-N-SH [7] and in the data set with IMR-32 [8] was inactive. Further, the Activity entry in the data set on HUVEC [9] and with NHDF [10] was “Non-toxic” each time.

In the case of `COc1cccc2c1NC(=O)/C2=C1\Nc2ccccc2C1=O`, the Activity entry in the data set with HUVEC [1] and in the data set with NHDF [4] was “Non-toxic” each time. In addition, the result in the data set with SK-N-SH [2], in the data set on IMR-32 [3] and in the data set with NB39 [5] was inactive.

Take `CCc1ccc2c(c1)C(=O)/C(=C1/C(=O)Nc3ccccc31)N2`: the Activity entry with HUVEC [1] and in the data set with NHDF [4] was “Non-toxic” throughout. The result in the data set on SK-N-SH [2], in the data set on IMR-32 [3] and with NB39 [5] was inactive.

Take `COc1ccc2c(c1)C(=O)C(c1c(O)[nH]c3ccccc13)=N2`: the result in the data set with NB39 [6], in the data set with IMR-32 [11], in the data set on IMR-32 [15], in the data set with IMR-32 [16], in the data set with IMR-32 [18] and with SK-N-SH [7] was Active. Further, the result with IMR-32 [8] and in the data set on IMR-32 [19] was Active. Further, the viability at 100 µM was 40% in [12]; 10% in [13]; 10% in the data set on IMR-32 [14]; 80% in data set [17]; 10% in the data set on SK-N-SH [20]. Also, the Activity result in the data set on HUVEC [9] and in the data set with NHDF [10] was “Non-toxic” throughout.

Regarding `COc1ccc2c(c1)C(=N\O)/C(=C1/C(=O)Nc3ccccc31)N2`, the outcome with NB39 [6], with SK-N-SH [7] and in the data set with IMR-32 [8] was inactive. The Activity entry with HUVEC [9] and in the data set on NHDF [10] was “Non-toxic” throughout.

`COc1ccc2c(c1)/C(=C1/Nc3ccccc3/C1=N\O)C(=O)N2`: the result with NB39 [6], in the data set on SK-N-SH [7] and in the data set on IMR-32 [8] was Active.

As for `COc1ccc2c(c1)NC(=O)/C2=C1\Nc2ccccc2\C1=N/O`, the result in the data set on NB39 [6], with SK-N-SH [7] and with IMR-32 [8] was Active. Moreover, the Activity result in the data set on HUVEC [9] and with NHDF [10] was “Non-toxic” each time.

`O=C1C(c2c(O)[nH]c3ccccc23)=Nc2cc(Br)ccc21`: the result in the data set on NB39 [6], with SK-N-SH [7] and with IMR-32 [8] was inactive. The Activity entry in the data set on HUVEC [9] and with NHDF [10] was “Non-toxic” throughout.

Turning to `Cc1ccc2c(c1)C(=O)C(c1c(O)[nH]c3ccccc13)=N2`, the Activity result in the data set on HUVEC [1] and in the data set on NHDF [4] was “Non-toxic” each time. Also, the result in the data set on SK-N-SH [2], with IMR-32 [3] and in the data set on NB39 [5] was inactive.

Regarding `O=Nc1c(-c2c(O)[nH]c3ccccc23)[nH]c2ccccc12` [INDIRUBIN-3-MONOXIME], the result in the data set on NB39 [6], with SK-N-SH [7] and in the data set with IMR-32 [8] was Active. Further, in the data set on HUVEC [9], the Activity entry is listed as “Non-toxic”.

For `O=C1Nc2ccccc2/C1=C1/Nc2ccccc2C1=O` [INDIRUBIN], the Activity entry in the data set with HUVEC [1] and in the data set on NHDF [4] was “Non-toxic” each time. Besides, the outcome in the data set with SK-N-SH [2], in the data set on IMR-32 [3] and in the data set on NB39 [5] was inactive.

With `O=C1C(c2c(O)[nH]c3c(Br)cccc23)=Nc2ccccc21`, the result in the data set with NB39 [6], in the data set with SK-N-SH [7] and in the data set with IMR-32 [8] was inactive. Further, the Activity entry with HUVEC [9] and in the data set with NHDF [10] was “Non-toxic” throughout.

For the compound `COc1ccc2c(c1)N/C(=C1\C(=O)Nc3ccccc31)C2=O`, the figures for the viability at 48 h in data set [21] and in [22] were 60% and 82%, respectively. Further, the result in the data set with NB39 [6], with SK-N-SH [7] and in the data set on IMR-32 [8] was Active.

As to `O=C1Nc2cc(Br)ccc2/C1=C1/Nc2ccccc2/C1=N\O`, the outcome in the data set on NB39 [6], with SK-N-SH [7] and in the data set with IMR-32 [8] was Active.

Consider `O=C1C(c2c(O)[nH]c3ccccc23)=Nc2ccc(Br)cc21`, for which the result in the data set with NB39 [6], in the data set on SK-N-SH [7] and in the data set with IMR-32 [8] was inactive. Further, the Activity result with HUVEC [9] and in the data set with NHDF [10] was “Non-toxic” each time.

On to `O=C1C(c2c(O)[nH]c3ccc(Br)cc23)=Nc2ccccc21`, for which the outcome in the data set with NB39 [6], with SK-N-SH [7] and with IMR-32 [8] was inactive. Further, the Activity result in the data set with HUVEC [9] and in the data set with NHDF [10] was “Non-toxic” each time.

Turning to `COc1ccc2[nH]c(O)c(C3=Nc4ccccc4C3=O)c2c1`, the result in the data set with NB39 [6], with SK-N-SH [7] and with IMR-32 [8] was Active. The Activity result in the data set with HUVEC [9] and in the data set with NHDF [10] was “Toxic” each time.

As for `COc1cccc2c1NC(=O)/C2=C1\Nc2ccccc2\C1=N/O`, the result in the data set on NB39 [6], with SK-N-SH [7] and in the data set on IMR-32 [8] was Active.
